The record followed here is ChEMBL document CHEMBL1135408, “Design and synthesis of novel 5-substituted acyclic pyrimidine nucleosides as potent and selective inhibitors of hepatitis B virus” (J Med Chem, 2002).

Values after ≈ are worked out from the molar mass of the structure shown.

In experiment [1] the test system is Anas sp. Put plainly: Concentration required to reduce the viral DNA in infected cells to 50% of untreated infected controls of Hepatitis B virus in primary duck hepatocyte (DHBV) cultures. The format is functional. A digest of the protocol:
(§1)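 Primary hepatocytes from 9–14 day old ducklings persistently infected with DHBV, in L-15 with 5% FBS plus antibiotics. Compound was serially diluted and added in triplicate from day 2, with medium changed every second day to day 12; cells were harvested day 14. Viral DNA was measured by 32P-probe dot-blot and phosphorimaging, and EC50 was taken as 50% reduction versus untreated infected cells.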

The subject of experiment [2] is HFF. Put plainly: Concentration required to reduce the proliferation of HFF (human foreskin fibroblasts) cells to 50% of untreated controls. The format is functional, cell-based.
Experiment [3] concerns HFF. The experiment in a line: Cytotoxic concentration required to reduce the uptake of neutral red stain by uninfected cell monolayers to 50% of untreated uninfected human foreskin fibroblasts (HFF). The format is functional. The gist of the method: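 Neutral red uptake was measured in uninfected human foreskin fibroblast monolayers after 7 days of exposure. CC50 is 50% of untreated uninfected cells; ">" means 50% was not reached at the highest concentration tested.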

In experiment [4] the test system is Vero. Put plainly: Cytotoxic concentration required to reduce the viability of Vero cells as determined by MTT assay. The format is functional. To be noted: Chlorocebus sabaeus. The gist of the method:
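Vero cells were seeded at 2.5 × 10^4 per well and attached for 6–8 h. They were then exposed for 3 days at 37 °C to 200–1.5 µg/mL, with a DMSO control. MTT was added for 4 h, solubilized overnight, and absorbance read at 560–650 nm. CC50 is 50% viability of untreated control.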

Experiment [5] concerns Anas sp. The experiment in a line: In vitro antiviral activity against Hepatitis B virus in primary duck hepatocyte (DHBV) cultures and expressed as percent inhibition of viral DNA at 10 ug/mL. It is filed as functional. A digest of the protocol: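 DHBV-infected primary duck hepatocytes in L-15 with 5% FBS were treated at 10 µg/mL final in triplicate from day 2 to day 12, with medium changed every second day, and harvested day 14. DNA was extracted and dot-blot hybridized with a 32P DHBV probe, then quantified by phosphorimaging. % inhibition = (untreated − treated)×100/untreated, averaged over triplicates.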

Experiment [6] can be described thus: Concentration required to reduce the proliferation of PHA stimulated human peripheral blood T lymphocytes to 50% of untreated PHA stimulated control. The format is functional. The gist of the method:
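Nylon-wool-enriched T cells from normal donor buffy coats, 2 × 10^5 per well in serum-free AIM V, were stimulated with PHA at 1 µg/mL final. Compounds from DMSO stock were tested in triplicate from 50 µg/mL in serial dilutions. After 3–4 days at 37 °C, cells were pulsed with [3H]thymidine 1 µCi/well for 18 h and counted by scintillation. Counts were compared with DMSO-matched PHA controls.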

In experiment [7] the test system is Daudi. Put plainly: Concentration required to reduce the proliferation of Daudi cells to 50% of untreated controls. The format is functional, cell-based. The settings on record: Homo sapiens. A digest of the protocol:
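Daudi cells were grown in suspension, so no trypsin detachment was used. CC50 is the concentration reducing proliferation to 50% of untreated controls.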

Experiment [8] has as its system Anas sp. The experiment in a line: Concentration required to reduce the viral DNA in infected cells to 50% of untreated infected controls of Hepatitis B virus in primary duck hepatocyte (DHBV) cultures. The format is functional, organism-based. The gist of the method: as §1

The compound `CC(N=[N+]=[N-])c1cn(COCCO)c(=O)[nH]c1=O` (stereo not given) yielded a 50% effective concentration (EC50) in experiment [1] above 10 µg/mL.

Compound `CC(N=[N+]=[N-])c1cn(CCC(CO)CO)c(=O)[nH]c1=O` (stereo not given) displayed a 50% effective concentration (EC50) in experiment [1] of 0.1 µg/mL (≈ 0.353 µM).

Regarding `C=C(N=[N+]=[N-])c1cn(COCCO)c(=O)[nH]c1=O`, the concentration for half-maximal inhibition (IC50) was above 100 µg/mL in experiment [2], above 50 µg/mL in experiment [6] and above 50 µg/mL in experiment [7]. This compound also returned a half-maximal effective concentration (EC50) in experiment [1] of 0.01 µg/mL (≈ 0.0395 µM). Moreover, the CC50 in experiment [3] and in experiment [4] was above 100 µg/mL in each case. The inhibition at 10 µg/mL in experiment [5] turned out to be 84%.

With `C=C(N=[N+]=[N-])c1cn(CCC(CO)CO)c(=O)[nH]c1=O`, the IC50 in experiment [2] is above 100 µg/mL; in experiment [6] it was above 50 µg/mL; in experiment [7], above 50 µg/mL. Also, the half-maximal effective concentration (EC50) in experiment [1] came to 0.01 µg/mL (≈ 0.0356 µM). Besides, the cytotoxic concentration (CC50) in experiment [3] is above 100 µg/mL; in experiment [4], above 200 µg/mL. Moreover, the inhibition at 10 µg/mL in experiment [5] worked out at 93%.

Regarding `C=C(N=[N+]=[N-])c1cn(COC(CO)CO)c(=O)[nH]c1=O`, the IC50 in experiment [2] was 100 µg/mL (≈ 353 µM); in experiment [6], above 50 µg/mL; in experiment [7] it was above 50 µg/mL. A half-maximal response in experiment [1] (EC50) required 0.01 µg/mL (≈ 0.0353 µM). Besides, the cytotoxic concentration (CC50) in experiment [3] is above 100 µg/mL; in experiment [4], above 200 µg/mL. Moreover, at 10 µg/mL the inhibition in experiment [5] was 86%.

As for `CC(N=[N+]=[N-])c1cn(COC(CO)CO)c(=O)[nH]c1=O` (stereo not given), a half-maximal response in experiment [1] (EC50) required 1 µg/mL (≈ 3.51 µM).

In the case of `Nc1nc2c(ncn2COC(CO)CO)c(=O)[nH]1` [GANCICLOVIR], in experiment [1], the concentration for a half-maximal effect (EC50) was 1.5 µg/mL (≈ 5.88 µM).

Regarding `Nc1ccn([C@@H]2CS[C@H](CO)O2)c(=O)n1` [LAMIVUDINE], the EC50 in experiment [1] is 0.01 µg/mL (≈ 0.0436 µM). The same compound registered a 50% cytotoxic concentration (CC50) in experiment [4] above 100 µg/mL. Also, the inhibition at 10 µg/mL in experiment [5] is 96%. Moreover, in experiment [6], the 50% inhibitory concentration (IC50) is above 50 µg/mL.

In experiment [8], `Nc1nc(O)c2ncn(CCC(CO)CO)c2n1` [PENCICLOVIR] gave an EC50 of 0.3 µg/mL (≈ 1.18 µM).
